We go through 5 compounds from paper PMC2743929 (Cell calcium, 2009).

The term Kd denotes a measure of binding affinity in units of concentration.

Test [1] has as its system ASI(+)RyR1-expressing dyspedic myotubes. The test can be described thus: Intracellular Ca2+ measurement. The test is classed as cell-based, mice. Conditions: 500μM, 45s application (Fig. 2). The essentials:
(§1)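 RyR1-null mouse myotubes in primary culture; nuclear cDNA injection where applicable, expressing cells marked by co-injected cherry red cDNA (0.005μg/μl). Loaded 25min at room temperature with 5μM fura-FF AM in HEPES Ringer's, pH7.4. Ratio 340/380nm (510nm emission) every 350ms. Sequence: 500μM 4-cmc for 45s, 60s wash, zero-Ca²⁺ ICE for 120s, then 10mM Ca²⁺ plus 10μM ionomycin. Peak responses compared by ANOVA/Dunnett's test.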

Test [2] deals with ASI(-)RyR1-expressing dyspedic myotubes. The test can be described thus: Intracellular Ca2+ measurement. The test is classed as cell-based, mice. Conditions: 500μM, 45s application (Fig. 2). The essentials: as §1
In test [3] the test system is non-expressing dyspedic (RyR1-null) myotubes. Description: Intracellular Ca2+ measurement. Format: cell-based, mice. The settings on record: 500μM (Fig. 2B). The essentials:
as §1

For test [4], the system named is native skeletal muscle RyR1. The test can be described thus: [3H]ryanodine binding to SR vesicles. Format: biochemical. The settings on record: for Ryanodine binding: mean ±SEM, SEM.
The conditions of test [5]: low to moderate affinity Ca2+ dye; stated property, no reference given; cited from earlier work.
Test [6] deals with native skeletal muscle RyR1. The test can be described thus: Ca2+ release from SR vesicles. Format: biochemical. The essentials:
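SR vesicles in 100mM KH₂PO₄ (pH7), 4mM MgCl₂, 1mM Na₂ATP, 0.5mM antipyrylazo III; extravesicular Ca²⁺ followed as OD at 710nm. Additions in sequence: 1μM thapsigargin, then peptide, then 5μM ruthenium red, then 1.5μg/ml A23187. n=3; paired or unpaired Student's t-test, P<0.05.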

Another test deals with native RyR1. The test can be described thus: Single channel recording in lipid bilayers. The test is classed as biochemical. The settings on record: for effect on RyR1 channel activity (open probability), in words: n=3 (Fig. 6). The essentials:
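Native RyR1 vesicles fused into lipid bilayers. After incorporation, cis contained 230mM CsCH₃O₃S, 20mM CsCl, 10mM TES, 500mM mannitol, 100μM free Ca²⁺, pH7.4; trans was made symmetrical at 230mM CsCH₃O₃S. Potential alternated between -40 and +40mV every 30s. Open probability from one to two 30s periods, with threshold ~20% of maximal conductance. Control, then 100μM peptide; n=3.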

Where [7] appears, read: substance alone, 10μM Ca2+, versus control, n=3 (Fig. 5A, 7).

As for `Cc1cc(O)ccc1Cl` [4-cmc, 4-chloro-m-cresol], the “effect on intracellular Ca2+, in words” value in test [1] is “rapid increase”; in test [2], “rapid increase”; in test [3], “not in non-expressing dyspedic myotubes”.

For `Cn1c(=O)c2c(ncn2C)n(C)c1=O` [Caffeine, caffeine, reference compound], in test [4] (setting [7]), the “effect on [3H]ryanodine binding, in words” value is “significantly increases”.

As to `CC(=O)OCOC(=O)CN(CC(=O)OCOC(C)=O)c1cc2oc(-c3ncc(C(=O)OCOC(C)=O)o3)cc2cc1OCCOc1c(N(CC(=O)OCOC(C)=O)CC(=O)OCOC(C)=O)ccc(F)c1F` [fura-FF], in test [5], the Kd is 5.5 µM.

“^3471TADSKSKMAK-----------SGGSDQERTAAKLRG^3500 [ASI(mutant)]”: the “effect on [3H]ryanodine binding, in words” value in test [4] (setting [7]) is “only marginally increased”. For the same compound, the “effect on Ca2+ release from SR vesicles, in words” value in test [6] (10μM peptide, n=3 (Fig. 5E)) is given as “did not increase”. Besides, the “effect on initial Ca2+ release from SR vesicles, in words” value in test [6] (100μM peptide, n=3 (Fig. 5C-E)) is “small increase”. Also, in the test on native RyR1 (data not shown), the “effect on channel activity, in words” value is “no effect”.

Turning to “^3471TADSKSKMAK-----------SGGSDQERTKKKRRG^3500 [ASI(-)]”, the “effect on [3H]ryanodine binding if channels first activated by 100μM peptide A, in words” value in test [4] (10μM Ca2+, competition (Fig. 7A&B)) is recorded as “failed to significantly increase”. Further, the “[3H]ryanodine binding achievable” value in test [4] (10μM caffeine plus 100μM peptide, 10μM Ca2+ (Fig. 7C)) is over 250 % control. Also, the “effect on [3H]ryanodine binding, in words” value in test [4] (100μM peptide, [Ca2+] ≥10μM, n=3 (Fig. 8A)) is “significantly increased”; in test [4] (setting [7]) it was “significantly increased”. For the same compound, the Ryanodine binding in test [4] (500μM ASI(-) plus 100μM DP4) is reported as 339±32 % control; in test [4] (500μM peptide alone, SR vesicles, 37°C, 15nM [3H]ryanodine), 190±1 % of control. In addition, in test [6] (initial rate, peptide minus thapsigargin, n=3 (Fig. 5B&E)), the “effect on Ca2+ release from SR vesicles, in words” value is “significantly increased”. Also, the “effect on RyR1 channel activity (open probability), in words” value with native RyR1 (+40mV, 100μM peptide) is listed as “significant inhibition”; in the test on native RyR1 (-40mV), “significant activation”.
